Data on three molecules can be found in ChEMBL document CHEMBL1124177, “Synthesis, configuration, and evaluation of two conformationally restrained analogues of phencyclidine” (J Med Chem, 1988).

The test system of experiment [1] is Rattus norvegicus. Put plainly: The compound was tested for its stereotyped behavior after intracerebroventricular introduction in the rat. The class given is functional. In short, it runs like this:
(§1)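 Sprague–Dawley rats (~200 g), caged singly, adapted ≥1 h, each used once. Intracerebroventricular dosing. Scored on the Sturgeon PCP rating scale immediately, at 2.5 and 5 min, then every 5 min until back to control. Dose–response built from peak-effect ratings, ≥18 rats per curve. ED50 (nmol/rat) and confidence limits by computerized Finney assay.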

Experiment [2] deals with Rattus norvegicus. Description: The compound was tested for ataxia after intracerebroventricular introduction in the rat. The class given is functional. In short, it runs like this:
as §1

Experiment [3] deals with Glutamate receptor ionotropic, NMDA 2C (Rattus norvegicus, UniProt Q00961). Description: Binding affinity of compound against Phencyclidine receptor by displacement of [3H]TCP. The following applies: read-out: Ki app. In short, it runs like this:
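Membrane preparation incubated in triplicate with 2 nM [3H]TCP plus varying displacer levels in 5 mM Tris-HCl pH 7.4, 1 h, room temperature. Filtered on filters presoaked in 0.5% polyethylenimine, rinsed with Tris buffer, counted by liquid scintillation. Specific binding defined with 10 μM TCP. Mean ±SEM of at least three experiments.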
For orientation: In a radioligand displacement assay an active substance lowers the binding of a labelled ligand.

Sequence of Glutamate receptor ionotropic, NMDA 2C (Q00961 whole entry): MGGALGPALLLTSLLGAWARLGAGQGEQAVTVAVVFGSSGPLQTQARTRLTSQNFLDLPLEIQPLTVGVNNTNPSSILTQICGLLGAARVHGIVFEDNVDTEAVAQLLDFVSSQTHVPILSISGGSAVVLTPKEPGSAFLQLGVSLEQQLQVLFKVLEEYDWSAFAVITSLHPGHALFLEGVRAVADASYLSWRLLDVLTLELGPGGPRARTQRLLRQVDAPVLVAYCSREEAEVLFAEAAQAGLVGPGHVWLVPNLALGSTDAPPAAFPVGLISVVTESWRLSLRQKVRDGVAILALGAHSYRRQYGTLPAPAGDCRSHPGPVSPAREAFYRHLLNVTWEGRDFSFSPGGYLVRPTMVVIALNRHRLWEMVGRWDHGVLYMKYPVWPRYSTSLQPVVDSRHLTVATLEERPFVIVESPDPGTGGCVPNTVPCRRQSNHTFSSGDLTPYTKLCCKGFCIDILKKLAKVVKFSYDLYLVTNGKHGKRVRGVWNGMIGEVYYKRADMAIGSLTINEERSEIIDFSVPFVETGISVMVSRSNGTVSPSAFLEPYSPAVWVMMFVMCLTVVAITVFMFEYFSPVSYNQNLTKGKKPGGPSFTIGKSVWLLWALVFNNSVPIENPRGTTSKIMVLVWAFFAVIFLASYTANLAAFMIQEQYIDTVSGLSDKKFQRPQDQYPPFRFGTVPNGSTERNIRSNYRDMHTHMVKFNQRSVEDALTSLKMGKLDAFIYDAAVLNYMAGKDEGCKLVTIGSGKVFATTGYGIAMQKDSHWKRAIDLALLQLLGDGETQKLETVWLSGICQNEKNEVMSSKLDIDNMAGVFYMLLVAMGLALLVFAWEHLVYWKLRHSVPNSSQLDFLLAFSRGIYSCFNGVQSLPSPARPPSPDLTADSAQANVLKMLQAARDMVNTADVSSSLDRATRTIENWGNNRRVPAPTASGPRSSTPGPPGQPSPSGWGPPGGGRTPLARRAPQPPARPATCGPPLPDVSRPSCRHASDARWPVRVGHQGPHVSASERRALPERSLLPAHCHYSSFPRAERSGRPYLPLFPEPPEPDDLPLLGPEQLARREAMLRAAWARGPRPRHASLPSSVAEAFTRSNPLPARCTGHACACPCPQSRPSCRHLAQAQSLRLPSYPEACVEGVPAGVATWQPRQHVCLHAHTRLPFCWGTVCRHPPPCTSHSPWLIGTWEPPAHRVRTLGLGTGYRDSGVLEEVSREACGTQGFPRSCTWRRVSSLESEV

Consider `c1ccc([C@@H](C2CC3CC3C2)N2CCCCC2)cc1` (some centres undefined), for which the ED50 in the experiment with Rattus norvegicus [1] stood at 310 nM; in the experiment with Rattus norvegicus [2], 300 nM. In addition, the Ki in experiment [3] worked out at 680 nM.
Taken in the same sequence, the figures for `c1ccc([C@H](C2CC3CC3C2)N2CCCCC2)cc1` (some centres undefined) were 400 nM, 450 nM and 630 nM.
Taken in the same sequence, the figures for `c1ccc(C2(N3CCCCC3)CCCCC2)cc1` [PHENCYCLIDINE] were 150 nM, 210 nM and 91 nM.
